Screens (PubChem)
Ecoli tolC – blocks growth of E. coli BW25113 tolC mutant | OD615 | growth inhibition, % at 10 µM (by protocol) | actives 2.2% (n = 65,000);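 active = growth inhibition at or above a cutoff equal to the mean over every tested compound plus 3 SD, cut at about 60% in these data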;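 note: growth measured after 20 h incubation at 37 °C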
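Material: E. coli BW25113 ΔtolC::kan, tolC deletion mutant strain. Measure: percent growth inhibition. Schedule: 37 °C, 20 h exposure. Doses: single-point testing at 10 µM. Signal: A615 absorbance measurement. Buffer or medium: kanamycin-containing LB broth (50 µg/mL).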
CYP2C9 inh – inhibitors of human CYP2C9; P11712; CYP2C9 Supersomes, luciferin-H conversion, luminescence; inhibition, % at 5 µM; actives 20% (n = 96,000); AID 777;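 active = blocking of liver enzyme CYP2C9 beyond about 50% at 5 µM, limit read from the data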
Target sequence (P11712 whole entry, looked up): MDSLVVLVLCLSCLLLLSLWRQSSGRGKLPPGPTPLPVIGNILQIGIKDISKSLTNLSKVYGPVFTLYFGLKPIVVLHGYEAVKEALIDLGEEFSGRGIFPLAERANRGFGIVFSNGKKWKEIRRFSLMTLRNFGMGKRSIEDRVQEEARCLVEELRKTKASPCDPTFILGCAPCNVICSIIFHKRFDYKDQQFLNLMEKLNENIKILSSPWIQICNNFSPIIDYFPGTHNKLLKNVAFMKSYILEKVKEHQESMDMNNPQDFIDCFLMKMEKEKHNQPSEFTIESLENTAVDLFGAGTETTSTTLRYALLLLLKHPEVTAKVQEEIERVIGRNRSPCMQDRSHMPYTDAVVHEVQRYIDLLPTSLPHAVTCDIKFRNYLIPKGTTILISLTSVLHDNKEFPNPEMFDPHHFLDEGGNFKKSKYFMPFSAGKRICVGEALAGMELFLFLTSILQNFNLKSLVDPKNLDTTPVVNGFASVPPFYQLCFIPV
E coli WT exp – E. coli BW25113 growth inhibition, expanded screen. OD600 absorbance. growth inhibition, % at 100 µM. actives 0.15% (n = 98,000);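 active = growth inhibition above about 50% at one test dose, limit read from the data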;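 note: growth measured after 20 h incubation at 37 °C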
CYP2C19 inhib – inhibitors of human CYP2C19 | P33261 | CYP2C19 Supersomes, luciferin-H EGE luminescence, 30 min | inhibition, % at 5 µM | actives 21% (n = 96,000);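 active = CYP2C19 inhibition above a set limit at 5 µM in the primary screen, cut at about 50% in these data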
CYP2C19 activ – increases human CYP2C19 enzyme activity. activation factor at 5 µM. 96,000 tested, under 10 active. recombinant CYP2C19, luciferin-H EGE luminescence; hits give high values; 0 = fully inhibited enzyme, 1 = untreated enzyme;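 active = activation factor of at least 2 at 5 µM in the primary screen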
CYP2C9 act – increases human cytochrome P450 2C9 activity; P11712; recombinant CYP2C9, luciferin-H conversion, luminescence; hits give high values; factor 1 = untreated enzyme, 0 = blocked; activation factor at 5 µM; actives 1.4% (n = 96,000); AID 1024;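 active = activation factor of 2 or more for CYP2C9 at a 5 µM dose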
Numbers stand for hits. This is a sample that favours compounds with a hit; in the whole collection about 29% have one here.

`CN1C=CC=C/C1=C1\SC(=S)N(C2CCCCC2)C1=O` gave CYP2C9 inh inactive, E coli WT exp inactive, CYP2C19 inhib 58, CYP2C19 activ inactive and CYP2C9 act inactive.
Screening O=C(CCN1CCN(c2ccccc2F)CC1)Nc1ccc2c(c1)OCO2 returned Ecoli tolC inactive, CYP2C9 inh 88.0, E coli WT exp inactive, CYP2C19 inhib 70.8, CYP2C19 activ inactive and CYP2C9 act inactive.
Screening O=C(O)c1ccc2c(c1)C(=O)N(C(Cc1ccc(O)cc1)C(=O)O)C2=O (stereo not given) returned Ecoli tolC inactive, CYP2C9 inh inactive, E coli WT exp inactive, CYP2C19 inhib inactive, CYP2C19 activ inactive and CYP2C9 act inactive.
`Cc1cc(C)cc(NC(=O)c2nccnc2C(=O)O)c1` gave CYP2C9 inh inactive, E coli WT exp inactive, CYP2C19 inhib inactive, CYP2C19 activ inactive and CYP2C9 act inactive.
Screening COc1cccc(Cn2c(C3CC3)nc3ccc(NC(=O)c4ccco4)cc3c2=O)c1 returned Ecoli tolC inactive, CYP2C9 inh inactive, E coli WT exp inactive, CYP2C19 inhib inactive, CYP2C19 activ inactive and CYP2C9 act inactive.
CCCCNC(=O)CS(=O)Cc1nc(-c2cccc(C)c2)oc1C (stereo not given) was read as Ecoli tolC inactive, CYP2C9 inh inactive, E coli WT exp inactive, CYP2C19 inhib inactive, CYP2C19 activ inactive and CYP2C9 act inactive.
Cc1ccc(C)c(-n2nnnc2SCC(=O)c2ccc3c(c2)NC(=O)CO3)c1 was read as Ecoli tolC inactive, CYP2C9 inh inactive, E coli WT exp inactive, CYP2C19 inhib 56.2, CYP2C19 activ inactive and CYP2C9 act 2.5.
O=C(NCCc1ccccc1)C1CCCN(S(=O)(=O)c2cccc3nsnc23)C1 (stereo not given) was read as Ecoli tolC inactive.
For CCN(CC)c1ccc(NC(=O)OC)cc1 the results were CYP2C9 inh 63, E coli WT exp inactive, CYP2C19 inhib inactive, CYP2C19 activ inactive and CYP2C9 act inactive.
For CCOc1ccc(CCNC(=O)C2CCN(S(=O)(=O)N3CCOCC3)CC2)cc1OCC the results were Ecoli tolC inactive, CYP2C9 inh inactive, E coli WT exp inactive, CYP2C19 inhib inactive, CYP2C19 activ inactive and CYP2C9 act inactive.
COc1ccccc1C(c1nnnn1C(C)(C)C)N1CCCCCC1 (stereo not given) was read as Ecoli tolC inactive, CYP2C9 inh 77, E coli WT exp inactive, CYP2C19 inhib 52, CYP2C19 activ inactive and CYP2C9 act inactive.
`O=C(c1ccco1)N1CCN(C(=O)C(Cc2ccccc2)NS(=O)(=O)c2cccs2)CC1` (stereo not given) gave Ecoli tolC inactive, CYP2C9 inh inactive, E coli WT exp inactive, CYP2C19 inhib inactive, CYP2C19 activ inactive and CYP2C9 act inactive.
CC(C)Cn1c(N)c(C(=O)NCC2CCCO2)c2nc3ccccc3nc21 (stereo not given) was read as Ecoli tolC inactive, CYP2C9 inh 85, E coli WT exp inactive, CYP2C19 inhib 65, CYP2C19 activ inactive and CYP2C9 act inactive.
For Cn1ccnc1SCC(=O)Nc1ccc2ccccc2c1 the results were Ecoli tolC inactive, CYP2C9 inh inactive, E coli WT exp inactive, CYP2C19 inhib 93, CYP2C19 activ inactive and CYP2C9 act inactive.
Screening CCOc1ccc(C(=O)NCC(=O)OC(C)C(=O)NCc2ccco2)cc1OCC (stereo not given) returned Ecoli tolC inactive, CYP2C9 inh inactive, E coli WT exp inactive, CYP2C19 inhib inactive, CYP2C19 activ inactive and CYP2C9 act inactive.
For Cc1nc2nc(NCc3cccs3)nn2c(C)c1Cl the results were CYP2C9 inh inactive, E coli WT exp inactive, CYP2C19 inhib inactive, CYP2C19 activ inactive and CYP2C9 act inactive.
`CC(=O)N(CC(C)(C)CC=C(C)C)c1ccccc1` gave Ecoli tolC inactive, CYP2C9 inh inactive, CYP2C19 inhib 52, CYP2C19 activ inactive and CYP2C9 act inactive.
`COC(=O)Cn1cnc2c(nnn2-c2cccc(Cl)c2)c1=O` gave Ecoli tolC inactive.
For COC(=O)c1cc(OC)c(OC)cc1NC(=O)c1ccc(C)cc1 the results were CYP2C9 inh 51, E coli WT exp inactive, CYP2C19 inhib inactive, CYP2C19 activ inactive and CYP2C9 act inactive.
`O=C(NC1CCCCC1)C(c1ccc2ncccc2c1)N(Cc1ccc2c(c1)OCO2)C(=O)c1cccs1` (stereo not given) gave CYP2C9 inh 54.3, E coli WT exp inactive, CYP2C19 inhib inactive, CYP2C19 activ inactive and CYP2C9 act inactive.
For COc1ccc(OC)c(N=C(C)C2=C(O)COC2=O)c1 the results were Ecoli tolC inactive, CYP2C9 inh inactive, E coli WT exp inactive, CYP2C19 inhib inactive, CYP2C19 activ inactive and CYP2C9 act inactive.
CCOC(=O)c1cccc(NC(=O)Nc2cc(OC)ccc2OC)c1 was read as Ecoli tolC 83, CYP2C9 inh inactive, E coli WT exp inactive, CYP2C19 inhib inactive, CYP2C19 activ inactive and CYP2C9 act inactive.
COc1ccc(N(CC(=O)N2CCc3ccccc32)S(=O)(=O)c2c(C)n[nH]c2C)cc1 was read as Ecoli tolC inactive, CYP2C9 inh 76, E coli WT exp inactive, CYP2C19 inhib inactive, CYP2C19 activ inactive and CYP2C9 act inactive.
Screening C=CCn1c(C)cc(C(=O)CSc2nnc3c(Cl)cc(Cl)cn23)c1C returned CYP2C9 inh inactive, E coli WT exp inactive, CYP2C19 inhib 77.7, CYP2C19 activ inactive and CYP2C9 act inactive.
`O=C(NCc1ccco1)c1ccc(S(=O)(=O)N2CCCc3ccccc32)cc1` gave Ecoli tolC 71, CYP2C9 inh 76, E coli WT exp inactive, CYP2C19 inhib 67, CYP2C19 activ inactive and CYP2C9 act inactive.
`O=C(Nc1ccc(N2CCCC2)c(Cl)c1)c1ccco1` gave Ecoli tolC inactive, CYP2C9 inh inactive, CYP2C19 inhib inactive, CYP2C19 activ inactive and CYP2C9 act inactive.
`Cc1ccc(S(=O)(=O)N(C)CCCC(=O)N2CCN(C=O)CC2)cc1` gave Ecoli tolC inactive, CYP2C9 inh inactive, E coli WT exp inactive, CYP2C19 inhib inactive, CYP2C19 activ inactive and CYP2C9 act inactive.
Screening CC1=C(C(=O)OCc2ccccc2)C(c2ccco2)C2=C(CC(C)(C)CC2=O)N1 (stereo not given) returned Ecoli tolC inactive, CYP2C9 inh 67, E coli WT exp inactive, CYP2C19 inhib 63, CYP2C19 activ inactive and CYP2C9 act inactive.
`Cc1nc(COC(=O)c2c(C)nn(-c3ccccc3)c2C)cs1` gave Ecoli tolC inactive, CYP2C9 inh 69, E coli WT exp inactive, CYP2C19 inhib inactive, CYP2C19 activ inactive and CYP2C9 act inactive.
For COCCNC(=O)COc1ccccc1Cl the results were Ecoli tolC inactive, CYP2C9 inh inactive, E coli WT exp inactive, CYP2C19 inhib inactive, CYP2C19 activ inactive and CYP2C9 act inactive.
`C=CCc1cccc2cc(C(=O)NC(C)(C)C)c(=O)oc12` gave Ecoli tolC inactive, CYP2C9 inh 55, E coli WT exp inactive, CYP2C19 inhib 65, CYP2C19 activ inactive and CYP2C9 act inactive.
